Measurements from different studies.
Lines come from different studies, so protocols differ.
Target: Dual specificity mitogen-activated protein kinase kinase 1 (MAP2K1, Homo sapiens, UniProt Q02750)

SMILES | assay | test system | setting | endpoint | result
O=C(O)[C@@H]1[C@@H](Cn2nnc3ccccc3c2=O)CC[C@H]1C(=O)c1ccc(OCCC2CCOCC2)cc1 | cell-free assay, competition with immobilised ligand | – | 1 µM | remaining binding | 81%
CNCc1ccc(-c2cc(-c3nc(-c4ccc(S(=O)(=O)C(C)C)cc4)cnc3N)on2)cc1 | enzyme activity, inhibitor | – | 0.4 µM | inhibition | 12%
Cc1ccc(C(=O)NCc2ccsc2)cc1C#Cc1cn(C(C)C)c2ncnc(N)c12 | enzyme activity, inhibitor | – | 1 µM | activity vs control | 93%
CCN(CC)c1ccc(C2=NNC(=O)CC2C)cc1[N+](=O)[O-] (stereo not drawn) | enzyme activity, inhibitor | – | 10 µM | remaining activity | 126%
Cc1ccc(NC(=O)c2ccc(CN3CCN(C)CC3)cc2)cc1Nc1nc(-c2cccnc2)cs1 | cell-free assay | – | 0.5 µM | remaining signal | 111%
C[C@@H]1CN(c2cc(-c3nn(C)c4ccc(OC5(C)CC5)cc34)ncn2)C[C@H](C)O1 | cell-free assay, competition with immobilised ligand | – | 1 µM | remaining binding | 74%
CC(C)(C)c1nc2c(s1)c1nc(N)ncc1c1ccc(NS(=O)(=O)c3c(F)cccc3F)c(F)c12 | enzyme activity, inhibitor, radiometric | – | 1 µM | remaining activity | 79%
Cc1nccc(COC(=O)N2C[C@@H]3[C@@H](CNC(=O)c4ccc5[nH]nnc5c4)[C@@H]3C2)n1 | cell-free assay, competition with immobilised ligand | – | 1 µM | remaining binding | 92%
O=C(Nc1cnn(-c2csc(C(=O)NC3COC3)c2)c1)Nc1c(F)cccc1Cl | enzyme activity, inhibitor | – | 5 µM | remaining activity | 107%
Nc1ncnc2occ(-c3ccc(NC(=O)Nc4cc(C(F)(F)F)ccc4F)cc3)c12 | cell-free assay, inhibitor | – | 20 µM | remaining signal | 9.3%
Cc1ccc(Nc2nccc(N(C)c3ccc4c(C)n(C)nc4c3)n2)cc1S(N)(=O)=O | enzyme activity, inhibitor | – | 0.3 µM | inhibition | -5%
CN([C@@H]1CCc2c(CC(=O)O)c3cc(S(C)(=O)=O)ccc3n2C1)S(=O)(=O)c1ccc(F)cc1 | cell-free assay, competition with immobilised ligand | – | 1 µM | remaining binding | 98%
N#CCCc1ccc2c(c1)-c1[nH]c3ccc([N+](=O)[O-])cc3c1CC(=O)N2 | cell-free assay | – | 0.5 µM | remaining signal | 97.1%
COc1cc2ncnc(Nc3ccc(Oc4ccccc4)c(C)c3C)c2cc1OC | enzyme activity, inhibitor | – | 1 µM | inhibition | 1%
CC(C)(C)C(=O)c1sc(NC2CCCCC2)nc1N | enzyme activity, inhibitor | – | 10 µM | remaining activity | 94%
O=C(NCc1ncc(C(F)(F)F)cc1Cl)c1ccc2c(c1)C1(CCS(=O)(=O)CC1)[C@H](C1CC1)N2S(=O)(=O)c1ccc(F)cc1 | cell-free assay, competition with immobilised ligand | – | 1 µM | remaining binding | 98%
Cn1c(=O)n(-c2ccc(C(C)(C)C#N)cc2)c2c3cc(-c4cnc5ccccc5c4)ccc3ncc21 | enzyme activity, inhibitor | – | 10 µM | remaining activity | 116%
CCN1CCN(Cc2ccc(NC(=O)c3ccc(C)c(Oc4ccnc5[nH]ccc45)c3)cc2C(F)(F)F)CC1 | target engagement in cells, inhibitor, chemoproteomics | Huh-7 | 1 µM | inhibition | -41.7%

SMILES | assay | test system | setting | endpoint | result
CC(C)(O)[C@H]1CC[C@H](Nc2ccc3ncc(-c4cccc(C(F)(F)F)c4)n3n2)CC1 | enzyme activity, inhibitor | – | 1 µM | remaining activity | 79.5%
Nc1nc(Nc2ccccc2)sc1C(=O)c1c(F)cccc1F | enzyme activity, inhibitor | – | 10 µM | remaining activity | 96%
Cc1cc(-n2nc(Cc3cc(F)cc(C(F)(F)F)c3)nc2C)ccc1C(N)=O | cell-free assay, competition with immobilised ligand | – | 1 µM | remaining binding | 100%
CNC(=O)c1cc(Oc2ccc(NC(=O)Nc3ccc(Cl)c(C(F)(F)F)c3)cc2)ccn1 | enzyme activity, inhibitor | – | 10 µM | inhibition | 2%
Cn1cnc(Br)c1C1=CN(c2ncnc3[nH]cnc23)CCS1 | enzyme activity, inhibitor, radiometric | – | 2 µM | inhibition | 16.9%
CN(C)C1CCN(CC#Cc2nn(C3CCCC3)c3nc(NCc4ccccc4)ncc23)C1 (stereo not drawn) | enzyme activity, inhibitor, FRET | – | 10 µM | inhibition | 13%
Cc1cc(NC(=O)c2cccc3cc(-c4cccc5[nH]nc(N)c45)ccc23)ccc1F | enzyme activity, inhibitor | – | 0.1 µM | activity vs control | 102%
O=C1NC(=O)c2cc(Nc3ccc(F)cc3)c(Nc3ccc(F)cc3)cc21 | cell-free assay | – | 0.5 µM | remaining signal | 103%
CCN(CC)CCNC(=O)c1c(C)[nH]c(/C=C2\C(=O)Nc3ccc(F)cc32)c1C | enzyme activity, inhibitor | – | 10 µM | inhibition | 76%
Cc1[nH]c(/C=C2\C(=O)Nc3ccc(F)cc32)c(C)c1C(=O)N[C@H]1CCN(C(=O)N(C)C)C1 | enzyme activity, inhibitor | – | 0.1 µM | remaining activity | 94%
FC(F)c1nc2ccccc2n1-c1nc(N2CCOCC2)nc(N2CCOCC2)n1 | enzyme activity, inhibitor | – | 10 µM | remaining activity | 83%
CCN(CC)CCNC(=O)c1c(C)[nH]c(/C=C2\C(=O)Nc3ccc(F)cc32)c1C | enzyme activity, inhibitor | – | 0.1 µM | remaining activity | 79%
CS(=O)(=O)N1CCCC(NC(=O)[C@H](CCC2CCCCC2)NC(=O)c2ccc(CNC(=O)c3cnc4ccccn34)cc2)C1 (stereo partly drawn) | cell-free assay, competition with immobilised ligand | – | 0.1 µM | remaining binding | 100%
FC(F)(F)Oc1cccc(-c2cnc3ccc(-c4ccncc4)nn23)c1 | enzyme activity, inhibitor, radiometric | – | 5 µM | activity vs control | 73%
CN1CC(Oc2cnc(C#N)cc2-c2ccn3nc(NC(=O)C4CC4)cc3c2)C1 | enzyme activity, inhibitor | – | 1 µM | inhibition | 13%
CC(C)(O)c1cncc(-c2nc3ccc(F)cc3n2C2CC2)c1 | cell-free assay, competition with immobilised ligand | – | 1 µM | remaining binding | 100%
CC(C)c1ccc(NC(=O)c2cccs2)c(-c2nc3ccccc3[nH]c2=O)c1 | enzyme activity, inhibitor | – | 1 µM | activity vs control | 112%
COc1cc(Cl)c(C(=O)N[C@@H](CN[C@H]2CC[C@@H](N)CC2)Cc2ccc(C#N)cc2)cc1-c1ccc(CN[C@H](C)c2ccc(C)cc2)o1 | enzyme activity, inhibitor | – | 1 µM | remaining activity | 98%
